ADAM10 inh: inhibits human ADAM10 | recombinant ADAM10, EDANS/DABCYL FRET peptide cleavage, 3 h | inhibition, % at 7 µM | AID 720582 | hit rate 0.62% among 370,000 | O14672;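 active = inhibition above a per-campaign cutoff equal to the mean of compounds falling between control-based bounds plus 3 SD, cut at about 20% in these data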;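 also: 0% = DMSO wells while the 100% control is not disclosed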
PLCg1 inh: PLC-gamma1 (human) inhibition, primary screen; hit rate 0.84% among 370,000; inhibition, % at 12.2 µM; purified PLC-gamma1, fluorogenic substrate, fluorescence; P19174
TbMetRS inhib: blocks T. brucei methionyl-tRNA synthetase activity. purified T. brucei MetRS, ATP depletion, Kinase-Glo luminescence. inhibition, % at 11.9 µM. hit rate 0.4% among 360,000. AID 624268;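 active = inhibition above a per-plate cutoff of the control wells' mean inhibition plus 3 SD, cut at about 5.5% in these data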;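 also: 0% = DMSO wells median and 100% = median of wells with control inhibitor compound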
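assay system = parasite MetRS enzyme | timing = 15 min preincubation, 2 h reaction, all 25 °C | evaluation = percent inhibition relative to median high and low control wells | medium = HEPES buffer containing pyrophosphatase, BSA, spermine, DTT | compound = single dose, 11.9 µM final nominal, 0.9% final DMSO | detection = Kinase-Glo luminescence, ATP depletion format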
PLC-beta3 inh: PLC-beta3 (human) inhibition, primary screen | Purified PLC-beta3, fluorogenic substrate, fluorescence | hit rate 0.18% among 370,000 | inhibition, % at 12.2 µM | Q01970; in the data active = inhibition above about 11%;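 also: 0% = median of compound wells on plate and 100% = full blocker control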
ADAM17 inh: inhibits human ADAM17; P78536; recombinant ADAM17, EDANS/DABCYL FRET peptide cleavage; inhibition, % at 6.95 µM; hit rate 0.83% among 370,000;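 active = inhibition above the mean of compounds lying between control limits plus 3 SD, set per campaign, cut at about 8.5% in these data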;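 also: 0% = DMSO-only wells as the low control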
PLCgamma1 ctr: PLC-gamma1 inhibition, counter-screen for PLC-beta3 hits. shares compounds with PLCg1 inh. hit rate 3.1% among 3,300. inhibition, % at 12.3 µM. purified PLC-gamma1, fluorogenic substrate, fluorescence
PLCb3 confirm: human PLC-beta3 inhibition, confirmation; shares compounds with PLCg1 inh; purified PLC-beta3, fluorogenic substrate fluorescence; inhibition, % at 12.3 µM; hit rate 1% among 3,300; in the data active = inhibition above about 11%
The depositor's hits bear a star; . = no result given. An excerpt weighted towards active compounds, which were near 2.3% of everything screened. Rule as the data show it, unless noted: active = inhibition above about 9.5%; inactive = the rest.

SMILES | ADAM10 inh | PLCg1 inh | TbMetRS inhib | PLC-beta3 inh | ADAM17 inh | PLCgamma1 ctr | PLCb3 confirm
COc1ccc(NC(=O)Cn2c(C(C)C)nc(C)cc2=O)cc1Cl | 0.9 | 10.3* | -0.8 | 3.4 | -3.4 | -7.7 | -3.9
CCOC(=O)c1sc(NC(=O)CSc2n[nH]c(C)n2)nc1C | 2.8 | 4.0 | -1.2 | 4.0 | -0.8 | . | .
Cc1ccc2nc(NC(=O)C3CCN(S(=O)(=O)c4cc([N+](=O)[O-])ccc4Cl)CC3)sc2c1 | 13.2 | 1.3 | -0.9 | 2.3 | 6.2 | . | .
O=C(N[C@@H](Cc1cccnc1)C(=O)N1CCC[C@H]1C(=O)NCCc1ccccc1Cl)c1ccc(Cl)c(Cl)c1 | -5.2 | 3.3 | . | 2.4 | -3.0 | . | .
COc1ccc(S(=O)(=O)N2CCOCC2)cc1C(=O)NC1CCCCCC1 | 4.4 | 12.2* | -0.3 | 2.1 | 1.4 | -5.3 | 0.4
CC(C)(C)OC(=O)N1CCC[C@H]1C(=O)N1CCC[C@H]1C(=O)NCc1ccncc1 | 11.3 | 12.5* | -0.6 | 4.1 | 2.3 | -4.0 | -72.8
CCc1ccccc1NC(=O)CN1CCN(C(=O)CNC(=O)c2ccc(N3CCCC3=O)cc2)CC1 | 2.5 | 12.2* | -0.4 | -3.7 | 2.4 | -3.6 | 2.3
CC1(C)CC(N2CCCC2)=CC(=[N+]2CCCCC2)C1 | 11.5 | 12.2* | 0.9 | 5.0 | 0.7 | -5.2 | 3.1
COC(=O)C1CN(C2CCCC2)CCS(=O)(=O)N1Cc1cn(Cc2ccc(Cl)cc2)nn1 (stereo unspecified) | 3.7 | 0.0 | . | 1.6 | -2.6 | . | .
CCOC(=O)CC1(CCc2ccccc2)Oc2ccccc2N1S(=O)(=O)c1ccc(C)cc1 (stereo unspecified) | 0.7 | 11.9* | -0.9 | 5.2 | 6.9 | -1.8 | -0.1
COc1ccc(/C=C/C(=O)N(C)c2ccccc2C(=O)O)cc1 | 7.0 | 3.1 | -0.3 | -4.0 | -2.9 | . | .
CCCn1nc(C(=O)NCC(C)(C)N2CCOCC2)c2ccccc2c1=O | 11.9 | 9.7* | -0.8 | 8.6 | 0.0 | -3.0 | -0.7
O=C(c1cccc(S(=O)(=O)N2CCOCC2)c1)N(CCO)Cc1ccccc1 | 0.8 | 10.2* | -1.0 | 0.2 | -1.1 | -4.8 | -1.3
COC(C(=O)NNS(=O)(=O)c1ccc([N+](=O)[O-])cc1)c1ccccc1 (stereo unspecified) | 13.9 | 12.5* | -0.4 | 7.2 | 0.9 | -4.6 | -1.3
CC(=O)Nc1cccc(C(C)C2=CCCCC2)c1 (stereo unspecified) | 4.1 | -1.1 | . | 2.9 | 4.9 | . | .
Cc1ccc(-n2nc3c(=O)n(CC(=O)NC4CCCCCC4)nc(C)c3c2C)cc1 | -2.4 | 0.6 | -0.9 | -6.2 | -5.5 | . | .
CCCCn1c(N)c(N(CC)C(=O)C2COc3ccccc3O2)c(=O)[nH]c1=O (stereo unspecified) | 1.5 | 2.2 | -0.3 | -4.1 | -2.5 | . | .
CC(=O)OC[C@H]1O[C@@H](n2ccc(=O)[nH]c2=S)C(OC(C)=O)C1OC(C)=O (stereo partly specified) | 17.7 | 9.8* | -0.9 | 2.2 | 2.6 | -0.4 | 0.8
O=C(N/N=C/c1cccnc1)C12CC3CC(CC(C3)C1)C2 | 2.0 | 0.2 | -0.5 | 5.0 | 1.4 | . | .
CC(NC(=O)Cn1nc(C(=O)O)c2ccccc2c1=O)c1ccccc1 (stereo unspecified) | 7.1 | 10.7* | 1.2 | 11.9* | 4.3 | -1.6 | 1.1
CC1(C)CC(C2N3CC4(C)CN2CC(C)(C3)C4=O)CCO1 (stereo unspecified) | 0.2 | 12.9* | -0.2 | 0.5 | 3.5 | -6.3 | -1.9
Cc1ccc(N2C(=O)CC(NNC(=O)Cc3ccc(F)cc3)C2=O)cc1Cl (stereo unspecified) | -0.1 | 1.4 | -0.4 | -12.0 | -2.8 | . | .
O=C(COc1ccc(F)cc1)c1ccc2c(c1)CCCC2 | 8.3 | 9.5* | -0.6 | 7.1 | 5.9 | -3.6 | -1.6
COc1ccc(N2CC(C(=O)N[C@@H](C)C(=O)NCc3ccccc3OC)CC2=O)cc1 (stereo partly specified) | -5.4 | 9.8* | 0.1 | -11.9 | -0.8 | -1.3 | 0.7
Cc1cc(=O)c2ccccc2[nH]1 | -8.8 | -2.5 | -0.6 | -0.1 | -6.5 | . | .
SMILES | ADAM10 inh | PLCg1 inh | TbMetRS inhib | PLC-beta3 inh | ADAM17 inh | PLCgamma1 ctr | PLCb3 confirm
COc1ccc(NC(=O)CS(=O)(=O)Cc2nc(-c3ccc(C)cc3)oc2C)cc1 | 1.7 | 2.2 | -0.1 | -5.6 | -1.2 | . | .
O=C(c1cccc(C(F)(F)F)c1)N1CCOC12CCN(c1ncc(C(F)(F)F)cc1Cl)CC2 | 8.8 | 10.8* | -1.1 | 1.9 | 7.6 | -5.0 | -3.3
Oc1ccc(O)c(-c2cnns2)c1 | -0.9 | 5.4 | -0.5 | -2.0 | -3.4 | . | .
Cc1ncc(C[n+]2csc(CCOC(=O)CC3C4CC5CC(C4)CC3C5)c2C)c(N)n1 (stereo unspecified) | 10.7 | 9.8* | -0.9 | 3.2 | 4.4 | -3.8 | -0.8
CCOC(=O)C1(CCOc2ccccc2)CCN(Cc2ccc(OC)c(O)c2)CC1 | 14.0 | 10.3* | 0.4 | 8.9 | 8.5 | -6.6 | -2.2
COc1ccc2c(CC(=O)OCC(=O)Nc3ccc(S(N)(=O)=O)cc3)coc2c1 | -10.2 | -3.1 | 0.4 | -12.1 | -10.1 | . | .
C=C(C)c1ccccc1NC(=O)CCN1C(=O)c2ccccc2S1(=O)=O | 14.7 | 9.6* | 0.2 | 1.1 | 2.2 | -0.8 | 2.1
COc1ccc(S(=O)(=O)N2CCCCC2)cc1C(=O)N1CCCC1 | -6.3 | 11.9* | 0.1 | -0.1 | -2.3 | -5.6 | -1.5
O=C(O)CCc1nc(-c2ccccc2)no1 | 8.4 | 2.6 | -0.4 | 6.3 | 0.7 | . | .
CC(=O)N1CCC(N(CCCOC(C)C)C(=O)Nc2ccc(C)c(C)c2)CC1 | 3.1 | 1.2 | -0.2 | 0.0 | -4.2 | . | .
COC(=O)CCCCCCCCCC[N+]1(C)CCCCC1 | 8.7 | 3.8 | -0.9 | 10.8* | 4.3 | -3.9 | 4.1
CCO[C@H]1OC(C(=O)N2CCN(Cc3ccc4c(c3)OCO4)CC2)=C[C@@H](c2csc3ccccc23)[C@@H]1CCCO | 15.4 | 4.3 | 0.0 | 11.0* | 8.3 | -1.4 | -0.6
O=C(NCc1ccccc1)[C@@H]1CCCN1C(=O)[C@H]1CCCN1C(=O)C1CCCCC1 | 2.3 | 4.5 | . | 3.1 | -0.3 | . | .
Cc1cccc(C)c1Nc1nnc(SCC(=O)c2ccc(Br)s2)s1 | 16.0 | 2.1 | -0.7 | 1.0 | 5.5 | . | .
O=C(c1cnsn1)N1CCN(c2ccccc2)CC1 | 1.8 | 7.0 | -0.6 | 10.9* | 2.5 | -1.4 | 1.3
COc1ccc(CN2CCOCCOCCOCC2)cc1 | 3.5 | 8.0 | 0.1 | 12.7* | -2.4 | 7.1 | 4.1
Cc1ccc(C(=O)CN2C(=O)NC3(CCc4ccccc43)C2=O)s1 (stereo unspecified) | 1.5 | -1.3 | -0.2 | -5.4 | -5.6 | . | .
CC(C)(C)OC(=O)C[C@@H]1C/C=C\C[C@H](CC(=O)N(CCO)Cc2ccccc2)C(=O)NCCOC1=O | 2.7 | 6.1 | -0.2 | 16.6* | 2.8 | -9.4 | -5.9
O=C(Cc1ccc(Br)cc1)OCC(=O)N1CCOCC1 | 2.2 | 0.0 | 0.3 | 0.5 | -3.9 | . | .
CCCN1CCN(CCCNC(=O)C(CC)n2nc(C)c3sc4ccccc4c3c2=O)CC1 (stereo unspecified) | -20.4 | 1.0 | -0.3 | -9.8 | -8.6 | . | .
